We go through 2 compounds from ChEMBL document CHEMBL3098087, “Synthesis and evaluation of (-)- and (+)-[¹¹C]galanthamine as PET tracers for cerebral acetylcholinesterase imaging” (Bioorg Med Chem, 2014).

The test system of one series is Cerebellum. Put plainly: Biodistribution in ddY mouse cerebellum at 3.7 MBq, iv after 30 mins by gamma counting. It is filed as ADME, organism-based. The note with it: in vivo, 0.5 h. The method in brief: (§1)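 ddY male mice, seven weeks old, 20–25 g, received 3.7 MBq of tracer. Five animals per time point, up to 60 min, were killed by exsanguination. Blood and brain, or striatum and cerebellum, were excised, weighed and gamma-counted. Uptake is expressed as %ID/g of tissue.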

Series [1] deals with Brain. The series is described as follows: Biodistribution in ddY mouse brain at 3.7 MBq, iv after 10 mins by gamma counting. It is filed as ADME, organism-based. The note with it: in vivo. The gist of the method:
as §1

Series [2] has as its system Striatum. The series is described as follows: Biodistribution in ddY mouse striatum at 3.7 MBq, iv after 30 mins by gamma counting. It counts as ADME, organism-based. The note with it: in vivo, 0.5 h. The method in brief:
as §1

The test system of series [3] is Brain. The series is described as follows: Biodistribution in ddY mouse brain at 74 MBq, iv after 10 to 30 mins by PET analysis. The note with it: in vivo.
The test system of series [4] is Striatum. Put plainly: Drug uptake in Wistar rat striatum at 2.2 […]/200 uL after 30 mins by autoradiography analysis. It is filed as ADME, tissue-based. The note with it: in vitro, 0.5 h. The method in brief: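 Coronal brain sections (20 µm) from male Wistar rats were thaw-mounted on silane-coated slides. Sections were incubated with tracer in binding buffer for 30 min at 4°C, then washed with ice-cold buffer and water. They were exposed to imaging plates for 6 h alongside calibrated 11C standards.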

For series [5], the system named is Striatum. Put plainly: Biodistribution in ddY mouse striatum at 3.7 MBq, iv by gamma counting in presence of donepezil. The note with it: in vivo.
Series [6] deals with Striatum. Put plainly: Drug uptake in Wistar rat striatum at 10 mM after 30 mins by autoradiography analysis counting in presence of donepezil. It counts as ADME, tissue-based. The note with it: 0.5 h, 10000 µM.

Regarding `COc1ccc2c3c1O[C@@H]1C[C@H](O)C=C[C@]31CCN([11CH3])C2`, the Drug uptake is 1.5 % ID/g with Cerebellum, 2.1 % ID/g with Brain [1] and 1.5 % ID/g with Striatum [2].
On to `COc1ccc2c3c1O[C@H]1C[C@@H](O)C=C[C@@]31CCN([11CH3])C2`, for which the Drug uptake result in the series on Brain [3] is on record as “Active”; in the series on Cerebellum, 1.7 % ID/g; in the series with Brain [1] it was 2.1 % ID/g; in the series on Striatum [4], “Active”; in the series on Striatum [5] it was 1.3 % ID/g; in the series with Striatum [6], “Not Active”. The Drug uptake with Striatum [2] is given as 2.1 % ID/g.
